Active and inactive are the calls of the source. The rule behind the calls is not given here.

This experiment concerns RAW264.7. In words: Antiinflammatory activity in mouse RAW264.7 cells assessed as inhibition of LPS-induced NO production at 10 uM preincubated for 1 hr followed by LPS addition and measured after 24 hrs by Griess reagent-based assay relative to control. Format: functional. The gist of the method:
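RAW 264.7 cells pretreated with compound for 1 h, then LPS 1 µg/mL for 24 h. Single-point inhibition at 10 µM. IC50 by regression of inhibition over several concentrations. At least three independent experiments.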
On the technique in general: The Griess reaction detects nitrite, a stable product of nitric oxide.
The inhibition is how much of the control response was suppressed. Take `CCCc1nn(C)c2c(NCCc3ccccc3)nc(-c3cc(OC)c(OC)c(OC)c3)nc12`: the inhibition at 10 µM was determined as 20.2%. Regarding `CCCc1nn(C)c2c(Nc3cccc(C(F)(F)F)c3)nc(/C=C/c3cc(OC)c(OC)c(OC)c3)nc12`, the inhibition at 10 µM came out at 38.2%. `CCCc1nn(C)c2c(NCCc3ccccc3)nc(/C=C/c3cc(OC)c(OC)c(OC)c3)nc12`: the inhibition at 10 µM turned out to be 86.1%.

For `CCCc1nn(C)c2c(Nc3ccccc3)nc(/C=C/c3cc(OC)c(OC)c(OC)c3)nc12`, the inhibition at 10 µM came out at 48.1%. Consider `CCCc1nn(C)c2c(NCCc3ccccc3Cl)nc(/C=C/c3cc(OC)c(OC)c(OC)c3)nc12`, for which the inhibition at 10 µM amounted to 46.9%. Turning to `CCCc1nn(C)c2c(Nc3ccc(Br)cc3)nc(/C=C/c3cc(OC)c(OC)c(OC)c3)nc12`, the inhibition at 10 µM was 33%. In the case of `CCCc1nn(C)c2c(NC(C)C)nc(/C=C/c3ccco3)nc12`, the inhibition at 10 µM turned out to be 37.7%. Turning to `CCCc1nn(C)c2c(Nc3ccc(C(=O)O)cc3)nc(/C=C/c3cc(OC)c(OC)c(OC)c3)nc12`, the inhibition at 10 µM was 15.3%.

As to `CCCc1nn(C)c2c(N(C)C)nc(/C=C/c3ccccc3)nc12`, the inhibition at 10 µM amounted to 27.1%. As to `CCCc1nn(C)c2c(NCc3ccc(OC)cc3)nc(/C=C/c3ccco3)nc12`, the inhibition at 10 µM was found to be 43.8%.

For `CCCc1nn(C)c2c(NCCCN3CCOCC3)nc(/C=C/c3ccccc3)nc12`, the inhibition at 10 µM is 42.4%. With `CCCc1nn(C)c2c(Nc3cccc(C)c3)nc(/C=C/c3ccccc3)nc12`, the inhibition at 10 µM was determined as 15.3%. On the same count and under the same terms, the figure for `CCCc1nn(C)c2c(NCc3ccc(Br)cc3)nc(/C=C/c3cc(OC)c(OC)c(OC)c3)nc12` is 53.9%.

Regarding `CCCc1nn(C)c2c(Nc3cccc(C)c3)nc(-c3cc(OC)c(OC)c(OC)c3)nc12`, the inhibition entry was “inactive”. As to `CCCc1nn(C)c2c(Nc3ccccc3C)nc(/C=C/c3cc(OC)c(OC)c(OC)c3)nc12`, the inhibition at 10 µM turned out to be 54.4%. As to `CCCc1nn(C)c2c(NCCc3ccccc3F)nc(/C=C/c3cc(OC)c(OC)c(OC)c3)nc12`, the inhibition at 10 µM is 85%. Regarding `CCCc1nn(C)c2c(NCc3ccccc3Cl)nc(/C=C/c3cc(OC)c(OC)c(OC)c3)nc12`, the inhibition at 10 µM is 90%. Regarding `CCCc1nn(C)c2c(NCc3ccc(F)cc3)nc(/C=C/c3cc(OC)c(OC)c(OC)c3)nc12`, the inhibition at 10 µM worked out at 69.7%. On to `CCCc1nn(C)c2c(N(C)C)nc(/C=C/c3ccco3)nc12`, for which the inhibition at 10 µM was 30.6%. Turning to `CCCc1nn(C)c2c(NCCc3ccccc3)nc(/C=C/c3ccccc3)nc12`, the inhibition at 10 µM is 48.6%. For the molecule `CCCc1nn(C)c2c(NCCc3ccccc3F)nc(/C=C/c3ccccc3)nc12`, the inhibition at 10 µM was found to be 43.9%. Turning to `CCCc1nn(C)c2c(N3CCOCC3)nc(-c3cc(OC)c(OC)c(OC)c3)nc12`, the inhibition at 10 µM is 5.2%. Still for that read-out and setting: the result for `CCCc1nn(C)c2c(Nc3cccc(C(F)(F)F)c3)nc(/C=C/c3ccco3)nc12` reads 8.9%; that for `CCCc1nn(C)c2c(N(C)C)nc(-c3cc(OC)c(OC)c(OC)c3)nc12`, 21.2%; that for `CCCc1nn(C)c2c(NCCc3ccc(O)cc3)nc(/C=C/c3cc(OC)c(OC)c(OC)c3)nc12`, 15%.

Take `CCCc1nn(C)c2c(NCc3ccccc3OC)nc(/C=C/c3ccco3)nc12`: the inhibition at 10 µM worked out at 38.4%. As to `CCCc1nn(C)c2c(NCCc3ccccc3Cl)nc(/C=C/c3ccco3)nc12`, the inhibition at 10 µM came out at 70.8%. As to `CCCc1nn(C)c2c(NC)nc(-c3cc(OC)c(OC)c(OC)c3)nc12`, the inhibition at 10 µM is 21.6%. On to `CCCc1nn(C)c2c(NCCc3ccc(Cl)cc3)nc(-c3cc(OC)c(OC)c(OC)c3)nc12`, for which the inhibition at 10 µM turned out to be 22.2%. Regarding `CCCc1nn(C)c2c(NCc3ccc(F)cc3)nc(/C=C/c3ccco3)nc12`, the inhibition at 10 µM worked out at 50.7%.

On to `CCCc1nn(C)c2c(Nc3cccc(C)c3)nc(/C=C/c3ccco3)nc12`, for which the inhibition at 10 µM turned out to be 8.9%.

Take `CCCc1nn(C)c2c(NCc3cccc(OC)c3)nc(/C=C/c3ccco3)nc12`: the inhibition at 10 µM is 35.6%.

For `CCCc1nn(C)c2c(N3CCN(CC)CC3)nc(/C=C/c3ccccc3)nc12`, the inhibition at 10 µM was found to be 10.2%. In the case of `CCCc1nn(C)c2c(NCc3ccco3)nc(/C=C/c3cc(OC)c(OC)c(OC)c3)nc12`, the inhibition at 10 µM was found to be 62.1%.

As for `CCCc1nn(C)c2c(Nc3ccc(C(=O)OC)cc3)nc(-c3cc(OC)c(OC)c(OC)c3)nc12`, the inhibition at 10 µM worked out at 17.3%.

With `CCCc1nn(C)c2c(NCc3cccc(OC)c3)nc(/C=C/c3cc(OC)c(OC)c(OC)c3)nc12`, the inhibition at 10 µM was 70.9%. Take `CCCc1nn(C)c2c(Nc3ccc(OC(F)(F)F)cc3)nc(/C=C/c3cc(OC)c(OC)c(OC)c3)nc12`: the inhibition at 10 µM is 16.4%. Regarding `CCCc1nn(C)c2c(N3CCOCC3)nc(/C=C/c3ccccc3)nc12`, the inhibition at 10 µM is 10.2%.

With `CCCc1nn(C)c2c(NC(C)CC)nc(/C=C/c3cc(OC)c(OC)c(OC)c3)nc12` (stereo not drawn), the inhibition at 10 µM is 75%. As for `CCCc1nn(C)c2c(Nc3cccc(Br)c3)nc(/C=C/c3cc(OC)c(OC)c(OC)c3)nc12`, the inhibition at 10 µM came to 31%.

Turning to `CCCc1nn(C)c2c(NCCc3ccccc3F)nc(/C=C/c3ccco3)nc12`, the inhibition at 10 µM came out at 73%. Same read-out and setting: the result for `CCCc1nn(C)c2c(NCc3ccc(C(F)(F)F)cc3)nc(/C=C/c3cc(OC)c(OC)c(OC)c3)nc12` reads 54.6%; that for `CCCc1nn(C)c2c(N3CCCCC3)nc(/C=C/c3ccccc3)nc12`, 7.7%.

On to `CCCc1nn(C)c2c(N3CCCC3)nc(/C=C/c3cc(OC)c(OC)c(OC)c3)nc12`, for which the inhibition at 10 µM turned out to be 15.5%. As for `CCCc1nn(C)c2c(NCCc3ccc(Cl)cc3)nc(/C=C/c3ccccc3)nc12`, the inhibition at 10 µM was determined as 10.7%.

For the molecule `CCCc1nn(C)c2c(Nc3ccc(Cl)cc3)nc(/C=C/c3cc(OC)c(OC)c(OC)c3)nc12`, the inhibition at 10 µM is 25.3%. Still for that read-out and setting: the figure for `CCCc1nn(C)c2c(NCCc3cccc(Cl)c3)nc(/C=C/c3cc(OC)c(OC)c(OC)c3)nc12` is 80%; for `CCCc1nn(C)c2c(NCc3ccc(OC)cc3)nc(/C=C/c3cc(OC)c(OC)c(OC)c3)nc12` it is 73.1%. For `CCCc1nn(C)c2c(Nc3ccc(C(=O)NC(C)(C)C)cc3)nc(/C=C/c3cc(OC)c(OC)c(OC)c3)nc12`, the inhibition at 10 µM turned out to be 10.6%. `CCCc1nn(C)c2c(Nc3cccc(C(F)(F)F)c3)nc(/C=C/c3ccccc3)nc12`: the inhibition at 10 µM worked out at 14.6%. Turning to `CCCc1nn(C)c2c(N3CCCCC3)nc(/C=C/c3cc(OC)c(OC)c(OC)c3)nc12`, the inhibition at 10 µM turned out to be 16.3%. With `CCCCNC(=O)c1ccc(Nc2nc(/C=C/c3cc(OC)c(OC)c(OC)c3)nc3c(CCC)nn(C)c23)cc1`, the inhibition at 10 µM worked out at 35.9%. On the same count and under the same terms, the figure for `CCCc1nn(C)c2c(N3CCN(CC)CC3)nc(/C=C/c3cc(OC)c(OC)c(OC)c3)nc12` is 28.3%; for `CCCc1nn(C)c2c(N3CCCCC3)nc(-c3cc(OC)c(OC)c(OC)c3)nc12` it is 7.6%. With `CCCc1nn(C)c2c(Nc3ccc(C(F)(F)F)cc3)nc(/C=C/c3cc(OC)c(OC)c(OC)c3)nc12`, the inhibition at 10 µM was found to be 37.8%.

In the case of `CCCc1nn(C)c2c(N(C)C)nc(/C=C/c3cc(OC)c(OC)c(OC)c3)nc12`, the inhibition at 10 µM was determined as 82.1%.

Consider `CCCc1nn(C)c2c(NCCc3ccccc3)nc(/C=C/c3ccco3)nc12`, for which the inhibition at 10 µM was found to be 36.4%. As to `CCCc1nn(C)c2c(NCc3ccccc3Cl)nc(/C=C/c3ccco3)nc12`, the inhibition at 10 µM turned out to be 54.8%. Consider `CCCc1nn(C)c2c(NCc3ccc(Cl)cc3)nc(/C=C/c3ccccc3)nc12`, for which the inhibition at 10 µM is 24.2%. On the same count and under the same terms, the figure for `CCCc1nn(C)c2c(NCc3ccc(C(F)(F)F)cc3)nc(/C=C/c3ccco3)nc12` is 50.2%; for `CCCc1nn(C)c2c(NCCc3ccc(OC)cc3)nc(-c3cc(OC)c(OC)c(OC)c3)nc12` it is 10.2%. For the molecule `CCCc1nn(C)c2c(Nc3ccc(C(=O)OC)cc3)nc(/C=C/c3cc(OC)c(OC)c(OC)c3)nc12`, the inhibition at 10 µM is 10.3%. Same read-out and setting: the figure for `CCCc1nn(C)c2c(Nc3ccc(F)c(C(F)(F)F)c3)nc(/C=C/c3cc(OC)c(OC)c(OC)c3)nc12` is 82.6%. Consider `CCCc1nn(C)c2c(NCCc3ccccc3Cl)nc(/C=C/c3ccccc3)nc12`, for which the inhibition at 10 µM worked out at 14.3%. As for `CCCc1nn(C)c2c(NCc3ccc(Br)cc3)nc(/C=C/c3ccco3)nc12`, the inhibition at 10 µM turned out to be 40.6%.

`CCCc1nn(C)c2c(Nc3cccc(C(F)(F)F)c3)nc(-c3cc(OC)c(OC)c(OC)c3)nc12`: the inhibition entry is “inactive”. For the molecule `CCCc1nn(C)c2c(N3CCCC3)nc(/C=C/c3ccccc3)nc12`, the inhibition at 10 µM was determined as 6.3%. For `CCCc1nn(C)c2c(Nc3ccccc3)nc(-c3cc(OC)c(OC)c(OC)c3)nc12`, the inhibition at 10 µM came to 22.2%. For `CCCc1nn(C)c2c(Nc3ccc(C(=O)OC)cc3)nc(/C=C/c3ccccc3)nc12`, the inhibition at 10 µM was found to be 42.4%. `CCCc1nn(C)c2c(N3CCOCC3)nc(/C=C/c3cc(OC)c(OC)c(OC)c3)nc12`: the inhibition at 10 µM came to 81%. For the molecule `CCCc1nn(C)c2c(Nc3ccccc3Br)nc(/C=C/c3cc(OC)c(OC)c(OC)c3)nc12`, the inhibition at 10 µM is 38.5%. Take `CCCCNC(=O)c1ccc(Nc2nc(-c3cc(OC)c(OC)c(OC)c3)nc3c(CCC)nn(C)c23)cc1`: the inhibition entry was “inactive”. In the case of `CCCc1nn(C)c2c(NCc3ccc(Cl)cc3)nc(/C=C/c3cc(OC)c(OC)c(OC)c3)nc12`, the inhibition at 10 µM stood at 67.2%.

As for `CCCc1nn(C)c2c(Nc3cccc(C)c3)nc(/C=C/c3cc(OC)c(OC)c(OC)c3)nc12`, the inhibition at 10 µM was determined as 25.8%. The same measure, in the same setting: the result for `CCCc1nn(C)c2c(NCc3ccco3)nc(/C=C/c3ccco3)nc12` reads 52.3%. On the same count and under the same terms, the figure for `CCCc1nn(C)c2c(Nc3ccc(C(=O)N4CCN(CC)CC4)cc3)nc(/C=C/c3cc(OC)c(OC)c(OC)c3)nc12` is 15.4%; for `CCCc1nn(C)c2c(Nc3ccc(C(=O)N4CCN(CC)CC4)cc3)nc(-c3cc(OC)c(OC)c(OC)c3)nc12` it is 27.6%; for `CCCc1nn(C)c2c(Nc3ccc(OC)cc3)nc(/C=C/c3cc(OC)c(OC)c(OC)c3)nc12` it is 63.2%.

(Values after ChEMBL document CHEMBL4354797, “Novel Pyrazolo[4,3- d]pyrimidine as Potent and Orally Active Inducible Nitric Oxide Synthase (iNOS) Dimerization Inhibitor with Efficacy in Rheumatoid Arthritis Mouse Model” (J Med Chem, 2019).)
